# Laboratory results published in ChEMBL document CHEMBL2150942, “Synthesis and antibacterial activity of novel 1,3-diphenyl-1H-pyrazoles functionalized with phenylalanine-derived rhodanines” (Eur J Med Chem, 2012).
# Legend:
# Staphylococcus aureus [1] = experiment: Antibacterial activity against Staphylococcus aureus KCTC 503 after 20 hrs by two fold serial dilution assay; type: functional; details: KCTC 503, 20 h
# Staphylococcus aureus [2] = experiment: Antibacterial activity against Staphylococcus aureus RN4220 after 20 hrs by two fold serial dilution assay; type: functional; details: RN4220, 20 h
# Escherichia coli [3] = experiment: Antibacterial activity against Escherichia coli CCARM 1924 after 20 hrs by two fold serial dilution assay; type: functional; details: CCARM 1924, 20 h
# Escherichia coli [4] = experiment: Antibacterial activity against Escherichia coli CCARM 1356 after 20 hrs by two fold serial dilution assay; type: functional; details: CCARM 1356, 20 h
# Staphylococcus aureus [5] = experiment: Antibacterial activity against methicillin-resistant Staphylococcus aureus CCARM 3167 after 20 hrs by two fold serial dilution assay; type: functional; details: CCARM 3167, 20 h
# Staphylococcus aureus [6] = experiment: Antibacterial activity against methicillin-resistant Staphylococcus aureus CCARM 3506 after 20 hrs by two fold serial dilution assay; type: functional; details: CCARM 3506, 20 h
# Staphylococcus aureus [7] = experiment: Antibacterial activity against quinolone-resistant Staphylococcus aureus CCARM 3505 after 20 hrs by two fold serial dilution assay; type: functional; details: CCARM 3505, 20 h
# Staphylococcus aureus [8] = experiment: Antibacterial activity against quinolone-resistant Staphylococcus aureus CCARM 3519 after 20 hrs by two fold serial dilution assay; type: functional; details: CCARM 3519, 20 h
# Staphylococcus aureus [9] = experiment: Ratio of norfloxacin MIC to compound MIC for methicillin-resistant Staphylococcus aureus CCARM 3167; type: functional
# Staphylococcus aureus [10] = experiment: Ratio of norfloxacin MIC to compound MIC for methicillin-resistant Staphylococcus aureus CCARM 3506; type: functional
# HeLa [11] = experiment: Cytotoxicity against human HeLa cells after 48 hrs by MTT assay; type: cell-based
# How it was run: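 HeLa cells grown in DMEM with 10% FBS and penicillin-streptomycin at 37 °C in 5% CO₂, passaged three times. About 1 × 10⁴ cells/well were seeded and attached overnight, then given a range of compound concentrations for 48 h. MTT (5 mg/ml stock) was added for 4 h, formazan dissolved in DMSO, and OD read at 570 nm. Run four times; IC50 was the concentration giving 50% growth inhibition.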
# HeLa [12] = experiment: Cytotoxicity against human HeLa cells assessed as decrease in cell viability at 1 ug/mL after 48 hrs by MTT assay; type: cell-based
# How it was run: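 HeLa cells (DMEM, 10% FBS, antibiotics, 37 °C, 5% CO₂) were seeded at about 1 × 10⁴ cells/well, left overnight, then exposed to compound for 48 h. Viability was read by MTT (5 mg/ml stock, 4 h), with formazan dissolved in DMSO and absorbance taken at 570 nm. Assay performed four times.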
Structure (SMILES),MIC (Staphylococcus aureus [1]) [µg/mL],MIC (Staphylococcus aureus [2]) [µg/mL],MIC (Escherichia coli [3]) [µg/mL],MIC (Escherichia coli [4]) [µg/mL],MIC (Staphylococcus aureus [5]) [µg/mL],MIC (Staphylococcus aureus [6]) [µg/mL],MIC (Staphylococcus aureus [7]) [µg/mL],MIC (Staphylococcus aureus [8]) [µg/mL],Ratio (Staphylococcus aureus [9]),Ratio (Staphylococcus aureus [10]),IC50 (HeLa [11]) [µg/mL],Activity (HeLa [12])
Cc1ccc(-c2nn(-c3ccccc3)cc2/C=C2\SC(=S)N([C@H](Cc3ccccc3)C(=O)O)C2=O)cc1,1,2,> 64,> 64,1,1,1,1,8,4,20.2,Non-toxic
O=C(O)[C@@H](Cc1ccccc1)N1C(=O)/C(=C/c2cn(-c3ccccc3)nc2-c2cccc(Br)c2)SC1=S,8,2,> 64,> 64,4,4,4,4,–,–,–,–
O=C(O)[C@@H](Cc1ccccc1)N1C(=O)/C(=C/c2cn(-c3ccccc3)nc2-c2ccc([N+](=O)[O-])cc2)SC1=S,16,4,> 64,> 64,1,1,1,1,8,4,–,–
O=C(O)[C@@H](Cc1ccccc1)N1C(=O)/C(=C/c2cn(-c3ccccc3)nc2-c2ccccc2Cl)SC1=S,2,2,> 64,> 64,1,1,2,1,8,4,30.2,Non-toxic
Cc1onc(-c2ccccc2)c1C(=O)N[C@@H]1C(=O)N2[C@@H]1SC(C)(C)[C@@H]2C(=O)O [OXACILLIN],1,1,> 64,> 64,> 64,> 64,1,1,–,–,–,–
Cc1ccc(-c2nn(-c3ccccc3)cc2/C=C2\SC(=S)N([C@H](Cc3ccccc3)C(=O)O)C2=O)c(C)c1,2,2,> 64,> 64,2,2,2,1,–,–,–,–
O=C(O)[C@@H](Cc1ccccc1)N1C(=O)/C(=C/c2cn(-c3ccccc3)nc2-c2ccc(Cl)cc2)SC1=S,2,2,> 64,> 64,2,2,2,2,–,–,–,–
COc1ccccc1-c1nn(-c2ccccc2)cc1/C=C1\SC(=S)N([C@H](Cc2ccccc2)C(=O)O)C1=O,16,2,> 64,> 64,16,16,16,16,–,–,–,–
COc1ccc(-c2nn(-c3ccccc3)cc2/C=C2\SC(=S)N([C@H](Cc3ccccc3)C(=O)O)C2=O)cc1,16,4,> 64,> 64,4,4,4,8,–,–,–,–
